Experimental data taken from ChEMBL document CHEMBL1133013, “Structure-activity relationships and pharmacokinetic analysis for a series of potent, systemically available biphenylsulfonamide matrix metalloproteinase inhibitors” (J Med Chem, 2000).

Assays:
Stromelysin-1 = Stromelysin-1 (Homo sapiens, UniProt P08254); assay: In vitro inhibition of recombinant human matrix metalloprotease-3 (MMP-3)
[1] = molecular target: Matrix metalloproteinase-9 (Homo sapiens, UniProt P14780); assay: In vitro inhibition of matrix metalloprotease-9 (MMP-9)
Matrix metalloproteinase-9, sequence (P14780 whole entry): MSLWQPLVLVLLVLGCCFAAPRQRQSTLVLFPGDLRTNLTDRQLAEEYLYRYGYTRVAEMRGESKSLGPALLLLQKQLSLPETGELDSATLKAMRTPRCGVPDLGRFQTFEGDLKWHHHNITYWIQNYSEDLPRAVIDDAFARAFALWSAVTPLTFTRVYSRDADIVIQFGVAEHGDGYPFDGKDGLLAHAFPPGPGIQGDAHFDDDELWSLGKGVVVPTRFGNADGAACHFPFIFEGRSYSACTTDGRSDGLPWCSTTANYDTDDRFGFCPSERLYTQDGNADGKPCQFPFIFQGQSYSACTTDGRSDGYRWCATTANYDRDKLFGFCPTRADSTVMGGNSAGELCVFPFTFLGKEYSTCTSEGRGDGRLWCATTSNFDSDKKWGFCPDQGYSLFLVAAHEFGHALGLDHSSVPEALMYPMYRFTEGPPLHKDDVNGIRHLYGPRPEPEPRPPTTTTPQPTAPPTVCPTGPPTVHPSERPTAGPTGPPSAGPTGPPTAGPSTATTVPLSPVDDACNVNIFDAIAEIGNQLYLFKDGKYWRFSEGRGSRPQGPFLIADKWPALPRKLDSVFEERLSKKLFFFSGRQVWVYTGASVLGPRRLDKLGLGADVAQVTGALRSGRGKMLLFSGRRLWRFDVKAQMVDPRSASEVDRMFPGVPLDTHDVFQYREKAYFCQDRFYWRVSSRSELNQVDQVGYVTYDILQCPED

Matrilysin = molecular target: T1, Matrilysin (Homo sapiens, UniProt P09237); assay: In vitro inhibition of matrix metalloprotease-7 (MMP-7)
T1 sequence (P09237 whole entry): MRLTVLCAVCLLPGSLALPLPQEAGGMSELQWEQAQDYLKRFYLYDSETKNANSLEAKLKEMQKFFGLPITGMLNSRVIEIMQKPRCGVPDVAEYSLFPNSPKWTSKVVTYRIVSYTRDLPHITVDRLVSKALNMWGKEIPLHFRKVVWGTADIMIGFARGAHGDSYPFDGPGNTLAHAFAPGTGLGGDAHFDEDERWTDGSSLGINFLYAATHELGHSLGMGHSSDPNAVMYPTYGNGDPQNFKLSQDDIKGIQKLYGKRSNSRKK

Interstitial collagenase = molecular target: T2, Interstitial collagenase (Homo sapiens, UniProt P03956); assay: In vitro inhibition of human recombinant matrix metalloprotease-1 (MMP-1)
T2 sequence (P03956 whole entry): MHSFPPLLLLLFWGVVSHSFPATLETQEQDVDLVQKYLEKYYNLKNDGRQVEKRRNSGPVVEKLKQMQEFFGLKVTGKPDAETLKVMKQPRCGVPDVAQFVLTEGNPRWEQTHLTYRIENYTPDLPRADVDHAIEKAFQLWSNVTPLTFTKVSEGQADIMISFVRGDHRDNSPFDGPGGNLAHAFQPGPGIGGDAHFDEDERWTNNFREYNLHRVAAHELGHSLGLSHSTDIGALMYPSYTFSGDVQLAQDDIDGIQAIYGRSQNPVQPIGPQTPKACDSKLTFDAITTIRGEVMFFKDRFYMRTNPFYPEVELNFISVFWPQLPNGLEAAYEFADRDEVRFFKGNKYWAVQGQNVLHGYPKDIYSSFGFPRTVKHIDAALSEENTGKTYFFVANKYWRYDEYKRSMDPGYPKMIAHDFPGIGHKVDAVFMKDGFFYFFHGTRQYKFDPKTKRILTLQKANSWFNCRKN

[2] = molecular target: 72 kDa type IV collagenase (Homo sapiens, UniProt P08253); assay: In vitro inhibition of matrix metalloprotease-2 (MMP-2)
72 kDa type IV collagenase, sequence (P08253 whole entry): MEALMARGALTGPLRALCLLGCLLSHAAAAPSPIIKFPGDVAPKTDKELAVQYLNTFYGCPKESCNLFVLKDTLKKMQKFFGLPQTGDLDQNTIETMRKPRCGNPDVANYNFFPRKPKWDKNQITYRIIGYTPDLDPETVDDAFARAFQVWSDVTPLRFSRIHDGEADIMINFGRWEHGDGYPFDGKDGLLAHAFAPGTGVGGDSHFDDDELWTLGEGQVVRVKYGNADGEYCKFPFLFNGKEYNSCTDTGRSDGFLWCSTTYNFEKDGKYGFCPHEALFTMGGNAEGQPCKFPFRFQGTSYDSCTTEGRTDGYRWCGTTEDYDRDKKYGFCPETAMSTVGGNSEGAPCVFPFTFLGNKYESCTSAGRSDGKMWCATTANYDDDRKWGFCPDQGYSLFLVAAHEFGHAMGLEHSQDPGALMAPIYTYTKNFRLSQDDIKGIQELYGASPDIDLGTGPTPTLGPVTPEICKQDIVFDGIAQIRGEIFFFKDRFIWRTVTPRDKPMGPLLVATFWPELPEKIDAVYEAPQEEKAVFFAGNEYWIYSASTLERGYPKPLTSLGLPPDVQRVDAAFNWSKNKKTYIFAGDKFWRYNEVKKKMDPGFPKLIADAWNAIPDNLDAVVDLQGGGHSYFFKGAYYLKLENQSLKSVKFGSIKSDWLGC

Collagenase 3 = Collagenase 3 (Homo sapiens, UniProt P45452)
[3] = Cmax in rat plasma after single 5 mg/kg oral cassette gavage dose; assay type: ADME, organism-based; design: dose 5 mg/kg, route oral
Method in brief: (§1)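 Cassette of 5–7 compounds given together as one oral gavage, 5 mg/kg per compound, methyl cellulose suspension, 3 fasted male Wistar rats (80-90 days old). Heparinized plasma taken by jugular cannula predose to 48 h. LC-MS/MS with LLOQ 10 ng/mL. Noncompartmental analysis of individual rats: Cmax/tmax as observed, t1/2 = 0.693/λz, trapezoidal AUC(0-tldc) extrapolated to infinity.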

[4] = Concentration in rat plasma 24 hours after single 5 mg/kg oral cassette gavage dose; assay type: ADME, organism-based; design: dose 5 mg/kg, route oral; details: read-out: C24
[5] = Half life (t1/2) in rats following a single 5 mg/kg oral cassette gavage dose; assay type: ADME, organism-based; design: dose 5 mg/kg, route oral; details: rat, in vivo; method in brief: as §1
[6] = Pharmacokinetic parameters in rats following a single 5 mg/kg oral cassette gavage dose; assay type: ADME, organism-based; design: dose 5 mg/kg, route oral; details: rat, in vivo, read-out: AUC 0-infinity; method in brief: as §1
[7] = AUC in rats following a single 5 mg/kg oral cassette gavage dose; assay type: ADME, organism-based; design: dose 5 mg/kg, route oral; details: rat, plasma, read-out: AUC 0-tldc; method in brief: as §1
[8] = Time to maximal concentration (tmax) in rats following a single 5 mg/kg oral cassette gavage dose; assay type: ADME, organism-based; design: dose 5 mg/kg, route oral; details: rat, in vivo; method in brief: as §1

Stromelysin-1, sequence (P08254 whole entry): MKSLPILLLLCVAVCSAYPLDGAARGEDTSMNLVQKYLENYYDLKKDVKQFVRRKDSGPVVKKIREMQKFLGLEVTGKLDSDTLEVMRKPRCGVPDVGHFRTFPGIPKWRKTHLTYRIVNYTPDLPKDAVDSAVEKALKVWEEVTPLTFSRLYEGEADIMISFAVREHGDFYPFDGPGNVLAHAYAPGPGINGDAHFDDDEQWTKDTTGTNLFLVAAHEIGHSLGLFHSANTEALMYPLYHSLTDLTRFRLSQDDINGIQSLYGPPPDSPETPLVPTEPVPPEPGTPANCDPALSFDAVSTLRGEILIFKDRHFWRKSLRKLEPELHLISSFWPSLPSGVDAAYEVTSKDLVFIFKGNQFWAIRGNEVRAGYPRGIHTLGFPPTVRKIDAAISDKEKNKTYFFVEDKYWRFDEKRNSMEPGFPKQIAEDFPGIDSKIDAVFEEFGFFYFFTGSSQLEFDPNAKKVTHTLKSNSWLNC

SMILES	IC50 (Stromelysin-1)	IC50 [1]	IC50 (Matrilysin)	IC50 (Interstitial collagenase)	IC50 [2]	IC50 (Collagenase 3)	Cmax [3]	concentration at 24 h [4]	half-life [5]	AUC [6]	AUC [7]	Tmax [8]
O=C(NCCCC[C@H](NS(=O)(=O)c1ccc(-c2ccc(Br)cc2)cc1)C(=O)O)OCc1ccccc1	28 nM	10000 nM	15000 nM	40000 nM	31 nM	13 nM	–	–	–	–	–	–
O=C(O)C(CCSCc1ccccc1)NS(=O)(=O)c1ccc(-c2ccc(Br)cc2)cc1 (stereo not given)	22 nM	10000 nM	36000 nM	56000 nM	7 nM	36 nM	11600 ng/mL	1530 ng/mL	12.5 h	132 µg·h/mL	119 µg·h/mL	1.33 h
CC(C)[C@H](NS(=O)(=O)c1ccc(-c2ccc(Cl)cc2)cc1)C(=O)O	9 nM	16000 nM	7500 nM	6500 nM	11 nM	48 nM	8860 ng/mL	4020 ng/mL	34.1 h	427 µg·h/mL	170 µg·h/mL	0.5 h
O=C(CCc1ccccc1)NCCC[C@H](NS(=O)(=O)c1ccc(-c2ccc(Br)cc2)cc1)C(=O)O	21 nM	7700 nM	6800 nM	41000 nM	8 nM	7 nM	–	–	–	–	–	–
CC(C)[C@H](NS(=O)(=O)c1ccc(-c2ccc(F)cc2)cc1)C(=O)O	10 nM	64000 nM	4800 nM	4200 nM	39 nM	43 nM	18700 ng/mL	11300 ng/mL	45.5 h	1020 µg·h/mL	670 µg·h/mL	2.75 h
CC(C)[C@H](NS(=O)(=O)c1ccc(-c2ccc(C#N)cc2)cc1)C(=O)NO	135 nM	100000 nM	16000 nM	29000 nM	–	–	–	–	–	–	–	–
CC(C)[C@H](NS(=O)(=O)c1ccc(-c2ccc(N)cc2)cc1)C(=O)O	36 nM	20000 nM	31000 nM	–	–	105 nM	–	–	–	–	–	–
CC(C)[C@@H](NS(=O)(=O)c1ccc(-c2ccc(Br)cc2)cc1)C(=O)O	–	1500 nM	11000 nM	–	–	–	25600 ng/mL	16300 ng/mL	41.7 h	1380 µg·h/mL	924 µg·h/mL	4.5 h
O=C(CCc1ccccc1)NCCCC[C@H](NS(=O)(=O)c1ccc(-c2ccc(Br)cc2)cc1)C(=O)O	10 nM	4800 nM	8600 nM	15000 nM	–	–	–	–	–	–	–	–
Cc1ccc(-c2ccc(S(=O)(=O)N[C@H](C(=O)O)C(C)C)cc2)cc1	3 nM	3900 nM	4500 nM	2200 nM	2 nM	11 nM	3070 ng/mL	< 10 ng/mL	0.403 h	2.37 µg·h/mL	2.25 µg·h/mL	0.5 h
CC(C)[C@H](NS(=O)(=O)c1ccc(-c2ccccc2)cc1)C(=O)O	38 nM	26000 nM	71000 nM	5400 nM	40 nM	62 nM	5180 ng/mL	39 ng/mL	3.35 h	3.6 µg·h/mL	12.1 µg·h/mL	0.5 h
CC(C)[C@H](NS(=O)(=O)c1ccc(-c2ccc(Br)cc2)cc1)C(=O)O	–	7900 nM	7200 nM	–	–	–	42400 ng/mL	22700 ng/mL	43.6 h	2820 µg·h/mL	1400 µg·h/mL	2 h
CC(C)[C@H](NS(=O)(=O)c1ccc(-c2cccc(Br)c2)cc1)C(=O)O	290 nM	–	–	–	535 nM	710 nM	–	–	–	–	–	–
C[C@H](NS(=O)(=O)c1ccc(-c2ccc(Br)cc2)cc1)C(=O)O	12 nM	9500 nM	11000 nM	–	12 nM	10 nM	17200 ng/mL	12900 ng/mL	25.1 h	818 µg·h/mL	584 µg·h/mL	10.5 h
O=C(O)[C@H](Cc1ccccc1)NS(=O)(=O)c1ccc(-c2ccc(Br)cc2)cc1	20 nM	27000 nM	100000 nM	–	19 nM	21 nM	10300 ng/mL	6280 ng/mL	29.7 h	465 µg·h/mL	310 µg·h/mL	2.67 h
CC(C)[C@@H](NS(=O)(=O)c1ccc(Oc2ccccc2)cc1)C(=O)NO	4 nM	3 nM	180 nM	–	1 nM	2 nM	310 ng/mL	–	7.78 h	3.17 µg·h/mL	2.17 µg·h/mL	0.33 h
CC(C)[C@@H](NS(=O)(=O)c1ccc(-c2ccc(C#N)cc2)cc1)C(=O)NO	5 nM	27 nM	240 nM	170 nM	–	–	180 ng/mL	–	0.79 h	0.33 µg·h/mL	0.23 µg·h/mL	1 h
CC(C)[C@H](NS(=O)(=O)c1ccc(-c2ccc(Br)cc2)cc1)C(=O)NO	810 nM	84000 nM	78000 nM	24000 nM	450 nM	650 nM	–	–	–	–	–	–
CC(C)C[C@H](NS(=O)(=O)c1ccc(-c2ccc(Br)cc2)cc1)C(=O)O	7 nM	4900 nM	3100 nM	7000 nM	9 nM	5 nM	30700 ng/mL	12400 ng/mL	41.8 h	1210 µg·h/mL	578 µg·h/mL	2.33 h
COc1ccc(-c2ccc(S(=O)(=O)N[C@H](C(=O)O)C(C)C)cc2)cc1	–	2200 nM	7200 nM	1500 nM	3 nM	6 nM	4260 ng/mL	< 10 ng/mL	0.357 h	2.98 µg·h/mL	2.79 µg·h/mL	0.5 h
CC(C)[C@H](NS(=O)(=O)c1ccc(-c2ccc([N+](=O)[O-])cc2)cc1)C(=O)O	15 nM	38000 nM	5600 nM	12000 nM	–	102 nM	23400 ng/mL	8360 ng/mL	19.5 h	586 µg·h/mL	402 µg·h/mL	0.667 h
O=C(O)CNS(=O)(=O)c1ccc(-c2ccc(Br)cc2)cc1	10 nM	6700 nM	77000 nM	50000 nM	4 nM	26 nM	9960 ng/mL	5670 ng/mL	15.6 h	316 µg·h/mL	276 µg·h/mL	8 h
CC(C)[C@H](NS(=O)(=O)c1ccc(-c2ccc(C=O)cc2)cc1)C(=O)O	8 nM	17000 nM	4500 nM	3200 nM	12 nM	16 nM	–	–	–	–	–	–
O=C(O)C(CCS(=O)(=O)Cc1ccccc1)NS(=O)(=O)c1ccc(-c2ccc(Br)cc2)cc1 (stereo not given)	7 nM	2300 nM	15000 nM	27000 nM	2 nM	12 nM	451 ng/mL	–	3.88 h	2.73 µg·h/mL	2.48 µg·h/mL	1.67 h
CC(C)[C@H](NS(=O)(=O)c1ccc(-c2ccc(C(F)(F)F)cc2)cc1)C(=O)O	9 nM	20000 nM	7900 nM	4200 nM	–	23 nM	18600 ng/mL	11700 ng/mL	37.9 h	1110 µg·h/mL	685 µg·h/mL	2.25 h
CC(C)[C@H](NS(=O)(=O)c1ccc(-c2cccc(F)c2)cc1)C(=O)O	17 nM	65000 nM	22000 nM	8600 nM	49 nM	150 nM	–	–	–	–	–	–
